Measured values taken from ChEMBL document CHEMBL1127837, “6,9-Bis[(aminoalkyl)amino]benzo[g]isoquinoline-5,10-diones. A novel class of chromophore-modified antitumor anthracene-9,10-diones: synthesis and antitumor evaluations” (J Med Chem, 1994).
Values after ≈ are worked out from the molar mass of the structure shown. Values joined by “and” are separate entries in the source; they are usually repeats but may differ in a detail not shown here. Identical values can stand only once.

What was measured:
[1] = system: LoVo; assay: Tested in vitro for cytotoxic activity against Human colon Adenocarcinoma sensitive cell line (LoVo); type: functional, cell-based
Summary of the method: (§1)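 LoVo and doxorubicin-resistant LoVo/Dx colon cells grown in Ham's F12 with 10% fetal calf serum, glutamine, vitamins and Hepes at 37 °C. 2.5 × 10^5 cells/mL plated and preincubated 24 h, then exposed to drug for 144 h. MTT read-out at 570 nm. IC50 (µg/mL) derived; resistance index = IC50 resistant / IC50 sensitive line.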

[2] = Resistance index is the ratio of IC50 of resistant cell line/IC50 of sensitive cell line; type: functional; summary of the method: as §1
[3] = system: LoVo/DX (Homo sapiens); assay: Tested in vitro for cytotoxic activity against Doxorubicin resistant Human colon Adenocarcinoma cell line
[4] = system: P388; assay: Tested for antitumor activity against P388 murine leukemia; type: functional, Mus musculus
Summary of the method: (§2)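 P388 cells kept by serial ip passage (10^5 cells) in DBA2 male mice. CD2F1 mice inoculated iv with 10^6 cells on day 0. Drug given iv on days 1, 4 and 7. Daily observation for toxicity and survival over 60 days. Median survival time per group, expressed as %T/C = MST treated/MST control × 100.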

[5] = (§3) The compound was tested for antitumor activity against P388 murine leukemia by measuring maximum tolerated dose; type: ADME, organism-based; conditions: mouse, in vivo; read-out: LD10
Summary of the method: (§4)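 CD2F1 mice were given 10^6 P388 cells iv, followed by iv treatment on days 1, 4 and 7 after transplantation. Mice were observed daily for toxicity and survival for 60 days. The value is the maximum tolerated dose, taken as LD10, or else the maximum dose administered.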

[6] = system: L1210; assay: Tested in vitro for inhibitory activity against L1210 murine leukemia; type: functional, cell-based; conditions: Mus musculus
Summary of the method: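 L1210 suspension cells grown in McCoy's 5A with 10% horse serum, 10% CO2, 37 °C. Drug dissolved in water and added to 10^5 cells/tube at final 0.01, 0.1, 1 and 10 µg/mL.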

[7] = system: Mus musculus; assay: The compound was tested for antitumor activity against P388 murine leukemia at 22 (mg/kg/day) dose; type: functional; summary of the method: as §2
[8] = system: Mus musculus; assay: The compound was tested for antitumor activity against P388 murine leukemia at 12(mg/kg/day) dose; 0/16 toxic deaths/total no of mice; conditions: in vivo
[9] = system: Mus musculus; assay: The compound was tested for antitumor activity against P388 murine leukemia at 8 (mg/kg/day) dose; type: functional; summary of the method: as §2
[10] = system: Mus musculus; assay: The compound was tested for antitumor activity against P388 murine leukemia at 40 (mg/kg/day) dose; type: functional; summary of the method: as §2
[11] = system: Mus musculus; assay: The compound was tested for antitumor activity against P388 murine leukemia at 27 (mg/kg/day) dose; type: functional; summary of the method: as §2
[12] = system: Mus musculus; assay: The compound was tested for antitumor activity against P388 murine leukemia at 18 (mg/kg/day) dose; type: functional; summary of the method: as §2
[13] = system: Mus musculus; assay: The compound was tested for antitumor activity against P388 murine leukemia at 60 (mg/kg/day) dose; 15/16 toxic deaths/total no of mice; type: ADME, organism-based; conditions: in vivo
[14] = system: Mus musculus; assay: The compound was tested for antitumor activity against P388 murine leukemia at 12 (mg/kg/day) dose; type: functional; summary of the method: as §2
[15] = system: Mus musculus; assay: The compound was tested for antitumor activity against P388 murine leukemia at 27 (mg/kg/day) dose;7/55 toxic deaths/total no of mice; type: ADME, organism-based; conditions: in vivo
[16] = system: Mus musculus; assay: The compound was tested for antitumor activity against P388 murine leukemia at 60 (mg/kg/day) dose; type: functional; summary of the method: as §2
[17] = organism: Mus musculus; assay: as §3; type: ADME, organism-based; conditions: in vivo; summary of the method: as §4
[18] = system: Mus musculus; assay: The compound was tested for antitumor activity against P388 murine leukemia at 40 (mg/kg/day) dose; 25/37 toxic deaths/total no of mice; type: ADME, organism-based; conditions: in vivo
[19] = system: Mus musculus; assay: The compound was tested for antitumor activity against P388 murine leukemia at 8(mg/kg/day) dose; 0/8 toxic deaths/total no of mice; type: ADME, organism-based; conditions: in vivo
[20] = system: Mus musculus; assay: The compound was tested for antitumor activity against P388 murine leukemia at 22 (mg/kg/day) dose; 1/8 toxic deaths/total no of mice; type: ADME, organism-based; conditions: in vivo
[21] = system: Mus musculus; assay: The compound was tested for antitumor activity against P388 murine leukemia at 18 (mg/kg/day) dose; 1/40 toxic deaths/total no of mice; type: ADME, organism-based; conditions: in vivo
[22] = system: Mus musculus; assay: The compound was tested for antitumor activity against P388 murine leukemia at 6 (mg/kg/day) dose; 0/15 -no. of toxic deaths/no. of mice; type: ADME, organism-based; conditions: in vivo
[23] = system: Mus musculus; assay: The compound was tested for antitumor activity against P388 murine leukemia at 6 (mg/kg/day) dose; type: functional; summary of the method: as §2
[24] = system: Mus musculus; assay: The compound was tested for antitumor activity against P388 murine leukemia at 9 (mg/kg/day) dose; 3/8 -no. of toxic deaths/no. of mice; type: ADME, organism-based; conditions: in vivo
[25] = system: Mus musculus; assay: The compound was tested for antitumor activity against P388 murine leukemia at 9 (mg/kg/day) dose; type: functional; summary of the method: as §2
[26] = system: Mus musculus; assay: The compound was tested for antitumor activity against P388 murine leukemia at 7.5 (mg/kg/day) dose; 0/16 -no. of toxic deaths/no. of mice; type: ADME, organism-based; conditions: in vivo
[27] = organism: Mus musculus; assay: The compound was tested for antitumor activity against P388 murine leukemia by measuring median survival time of treated mice/median survival time of control x 100; type: functional
[28] = system: Mus musculus; assay: The compound was tested for antitumor activity against P388 murine leukemia at 2 (mg/kg/day) dose; 0/82 -no. of toxic deaths/no. of mice; type: ADME, organism-based; conditions: in vivo
[29] = system: Mus musculus; assay: The compound was tested for antitumor activity against P388 murine leukemia at 4 (mg/kg/day) dose; 43/48 -no. of toxic deaths/no. of mice; type: ADME, organism-based; conditions: in vivo
[30] = system: Mus musculus; assay: The compound was tested for antitumor activity against P388 murine leukemia at 3 (mg/kg/day) dose; 12/132 -no. of toxic deaths/no. of mice; type: ADME, organism-based; conditions: in vivo

SMILES | IC50 [1] | Ratio [2] | IC50 [3] | T/C [4] | MTD [5] | IC50 [6] | also measured
CCN(CC)CCNc1ccc(NCCN(CC)CC)c2c1C(=O)c1ccncc1C2=O | 0.29 µg/mL (≈ 0.663 µM) | 2.4 | 0.69 µg/mL (≈ 1.58 µM) | 122% | 60 mg/kg/day | 0.06 µg/mL (≈ 0.137 µM) | 
CC(=O)NCCNc1ccc(NCCNC(C)=O)c2c1C(=O)c1ccncc1C2=O |  |  |  |  |  | > 10 µg/mL | 
CCNCCNc1ccc(NCCNCC)c2c1C(=O)c1ccncc1C2=O |  |  |  |  |  | 0.01 µg/mL (≈ 0.0262 µM) | 
CN(C)CCNc1ccc(NCCN(C)C)c2c1C(=O)c1ccncc1C2=O | 0.076 µg/mL (≈ 0.199 µM) | 1.7 | 0.13 µg/mL (≈ 0.341 µM) |  |  | 0.006 µg/mL (≈ 0.0157 µM) | 
O=C1c2ccncc2C(=O)c2c(NCCN3CCCC3)ccc(NCCN3CCCC3)c21 | 0.5 µg/mL (≈ 1.15 µM) | 1.4 | 0.7 µg/mL (≈ 1.61 µM) | 100% | 60 mg/kg/day | 0.09 µg/mL (≈ 0.208 µM) | 
O=C1c2ccncc2C(=O)c2c(NCCN3CCOCC3)ccc(NCCN3CCOCC3)c21 | 5.32 µg/mL (≈ 11.4 µM) | 0.4 | 2.3 µg/mL (≈ 4.94 µM) | 122% | 60 mg/kg/day | 1.1 µg/mL (≈ 2.36 µM) | 
Cl.NCCNc1ccc(NCCN)c2c1C(=O)c1ccncc1C2=O |  |  |  |  |  | 0.01 µg/mL | T/C [7]: 250%; Toxic deaths [8]: 0; T/C [9]: 162%; T/C [10]: 128%; T/C [11]: 230%; T/C [12]: 206%; Toxic deaths [13]: 15; T/C [14]: 194%; Toxic deaths [15]: 7; T/C [16]: 36%; maximum tolerated dose [17]: 27 mg/kg/day; Toxic deaths [18]: 25; Toxic deaths [19]: 0; Toxic deaths [20]: 1; Toxic deaths [21]: 1
CNCCNc1ccc(NCCNC)c2c1C(=O)c1ccncc1C2=O.Cl | 0.08 µg/mL | 36 | 2.9 µg/mL | 189% | 8 mg/kg/day |  | 
O=C1c2ccccc2C(=O)c2c(NCCNCCO)ccc(NCCNCCO)c21 [AMETANTRONE] | 0.4 µg/mL (≈ 0.97 µM) | 87 | 34.7 µg/mL (≈ 84.1 µM) | 127% | 58 mg/kg/day | 0.03 µg/mL (≈ 0.0727 µM) | 
COc1cccc2c1C(=O)c1c(O)c3c(c(O)c1C2=O)C[C@@](O)(C(=O)CO)C[C@@H]3O[C@H]1C[C@H](N)[C@H](O)[C@H](C)O1 [DOXORUBICIN] | 0.03 µg/mL (≈ 0.0552 µM) | 133 | 4 µg/mL (≈ 7.36 µM) | 181% | 7.5 mg/kg/day |  | Toxic deaths [22]: 0; T/C [23]: 175%; Toxic deaths [24]: 3; T/C [25]: 222%; Toxic deaths [26]: 0
O=C1c2c(O)ccc(O)c2C(=O)c2c(NCCNCCO)ccc(NCCNCCO)c21 [MITOXANTRONE] | 0.009 µg/mL (≈ 0.0202 µM) | 28 | 0.25 µg/mL (≈ 0.562 µM) | 172% and 138% | 3 mg/kg/day | 0.009 µg/mL (≈ 0.0202 µM) | T/C [27]: 196%; LD10 [17]: 2 mg/kg/day and 4 mg/kg/day; Toxic deaths [28]: 0; Toxic deaths [29]: 43; Toxic deaths [30]: 12
NCCNc1ccc(NCCN)c2c1C(=O)c1ccncc1C2=O [PIXANTRONE] | 0.24 µg/mL (≈ 0.738 µM) | 30 | 7.2 µg/mL (≈ 22.1 µM) |  |  |  | 
